Assay results pooled from the literature.
Protocols differ between the studies behind these lines.
Sample: plasma

CN(C)C1(CNC(=O)c2ccc3c(c2)CCN3C(=O)c2ccccc2)CCOCC1
AUC(0-inf) (male CD-1 mouse; intraperitoneal, 30 mg/kg): 246 ng·h/mL

CC(C)[C@]12O[C@H]1[C@@H]1O[C@]13[C@]1(O[C@H]1C[C@H]1C4=C(CC[C@@]13C)C(=O)OC4)[C@@H]2O
AUC(0-inf) (SCID mouse; intravenous, 0.6 mg/kg): 619 ng·h/mL

O=C1CCC(N2Cc3c(ccc4c3OCC43CCN(Cc4ccccc4)CC3)C2=O)C(=O)N1 (stereo not drawn)
AUC(0-inf) (male CD-1 mouse; oral, 3 mg/kg): 1340 ng·h/mL

C[C@@H](O)[C@@H]1NC(=O)CNC(=O)[C@H](Cc2c[nH]cn2)NC(=O)[C@H](Cc2c[nH]c3ccccc23)NC(=O)[C@H](CC(N)=O)NC(=O)CNC(=O)C[C@@H](C(=O)N[C@@H](Cc2c[nH]c3ccccc23)C(=O)N[C@@H](Cc2ccccc2)C(=O)N[C@@H](Cc2ccccc2)C(=O)N[C@@H](CC(N)=O)C(=O)N[C@@H](Cc2ccc(O)cc2)C(=O)N[C@@H](Cc2ccc(O)cc2)C(=O)N[C@@H](Cc2c[nH]c3ccccc23)C(=O)O)NC(=O)[C@@H]2CCCN2C(=O)[C@H](CO)NC1=O
AUC(0-t) (mouse; intravenous, 3 mg/kg): 35100 ng·h/mL

N=C(N)NCCC[C@H](NC(=O)[C@H](Cc1ccccc1)NC(=O)[C@H](CCC(N)=O)NC(=O)OCc1ccccc1)C(=O)c1nccs1
AUC(0-t) (female C57BL/6 mouse; intravenous, 5 mg/kg): 1180 ng·h/mL

CCOC(=O)c1c(NC(=O)CNC(C)C)sc2c1CCCCC2
AUC(0-t) (male mouse; intraperitoneal, 100 mg/kg, single dose): 19300 ng·h/mL

CC(C)=CCC[C@](C)(O[C@@H]1O[C@H](CO)[C@@H](O)[C@H](O)[C@H]1O)[C@H]1CC[C@]2(C)[C@@H]1[C@H](O)C[C@@H]1[C@@]3(C)CC[C@H](O)C(C)(C)[C@@H]3CC[C@]12C
AUC(0-t) (mouse; oral, 10 mg/kg): 655 ng·h/mL

CC[C@H](C)[C@H](NC(=O)[C@H](Cc1ccccc1)NC(=O)[C@H](CCC(=O)O)NC(=O)[C@H](CCCCN)NC(=O)[C@H](C)NC(=O)[C@H](C)NC(=O)[C@H](CCC(N)=O)NC(=O)CNC(=O)[C@H](CCC(=O)O)NC(=O)[C@H](CC(C)C)NC(=O)[C@H](Cc1ccc(O)cc1)NC(=O)[C@H](CO)NC(=O)[C@H](CO)NC(=O)[C@@H](NC(=O)[C@H](CC(=O)O)NC(=O)[C@H](CO)NC(=O)[C@@H](NC(=O)[C@H](Cc1ccccc1)NC(=O)[C@@H](NC(=O)CNC(=O)[C@H](CCC(=O)O)NC(=O)[C@H](C)NC(=O)N(N)Cc1c[nH]cn1)[C@@H](C)O)[C@@H](C)O)C(C)C)C(=O)N[C@@H](C)C(=O)N[C@@H](Cc1c[nH]c2ccccc12)C(=O)N[C@@H](CC(C)C)C(=O)N[C@H](C(=O)N[C@@H](CCCNC(=N)N)C(=O)NCC(=O)N[C@@H](CCCNC(=N)N)C(=O)NCC(=O)O)C(C)C
AUC(0-t) (male CD-1 mouse; intravenous, 1 mg/kg, single dose): 2390 ng·h/mL

COc1cc(C(=O)c2nc(-c3cccc4[nH]ccc34)c[nH]2)cc(OC)c1OC
AUC(0-t) (male CD-1 mouse; intraperitoneal, 15 mg/kg): 1510 ng·h/mL
